Results as given in ChEMBL document CHEMBL3046238, “Synthesis and biological activity evaluation of 1,2,3-thiadiazole derivatives as potential elicitors with highly systemic acquired resistance” (2009).
Calls of active or inactive are those of the source. The rule behind the calls is not given here.

Tests used:
Assay type in all cases: functional
[1] = tested on: Cytospora mali; assay: Antifungal activity against Valsa mali assessed as growth inhibition at 50 ug/mL measured after 2 days post dose; conditions: for inhibition of growth at 50 µg/mL: 48 h, read-out: GI
[2] = tested on: Alternaria mali; assay: Antifungal activity against Alternaria mali assessed as growth inhibition at 50 ug/mL measured after 2 days post dose; conditions: for inhibition of growth at 50 µg/mL: 48 h, read-out: GI
[3] = tested on: Sclerotinia sclerotiorum; assay: Antifungal activity against Sclerotinia sclerotiorum assessed as growth inhibition at 50 ug/mL measured after 2 days post dose; conditions: 48 h, read-out: GI
[4] = tested on: Botrytis cinerea; assay: Antifungal activity against Botryotinia fuckeliana assessed as growth inhibition at 50 ug/mL measured after 2 days post dose; conditions: for inhibition of growth at 50 µg/mL: 48 h, read-out: GI
[5] = tested on: Puccinia triticina; assay: Antifungal activity against Puccinia triticina inoculated on 500 ug/mL compound pre-treated wheat plants with 3 to 5 leaves assessed as growth inhibition
Summary of the method: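 Healthy wheat plants at the 3-5 leaf stage were sprayed with compound (500 μg/mL) and then inoculated with spores. Inhibition percentage was calculated against the corresponding spore stack.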

[6] = tested on: Ceratobasidium cereale; assay: Antifungal activity against Ceratobasidium cereale assessed as growth inhibition at 50 ug/mL measured after 2 days post dose; conditions: for inhibition of growth at 50 µg/mL: 48 h, read-out: GI
[7] = tested on: Botryosphaeria berengeriana; assay: Antifungal activity against Botryosphaeria berengeriana assessed as growth inhibition at 50 ug/mL measured after 2 days post dose; conditions: for inhibition of growth at 50 µg/mL: 48 h, read-out: GI
[8] = tested on: Phytophthora infestans; assay: Antifungal activity against Phytophthora infestans assessed as growth inhibition at 50 ug/mL measured after 2 days post dose; conditions: for inhibition of growth at 50 µg/mL: 48 h, read-out: GI
Summary of the method: (§1)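 Compound stock at 500 μg/mL in DMF, diluted with sterile water in the dish and mixed into potato dextrose agar before setting. A 4 mm diameter fungal plug is placed on the plate and cultured at 24-26 °C. Colony diameter is measured after 2 days.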

[9] = tested on: Rhizoctonia solani; assay: Antifungal activity against Rhizoctonia solani assessed as growth inhibition at 50 ug/mL measured after 2 days post dose; conditions: for inhibition of growth at 50 µg/mL: 48 h, read-out: GI
[10] = tested on: Alternaria solani; assay: Antifungal activity against Alternaria solani assessed as growth inhibition at 50 ug/mL measured after 2 days post dose; conditions: 48 h, read-out: GI
[11] = tested on: Fusarium oxysporum f. sp. vasinfectum; assay: Antifungal activity against Fusarium oxysporum f. sp. vasinfectum assessed as growth inhibition at 50 ug/mL measured after 2 days post dose; conditions: for inhibition of growth at 50 µg/mL: 48 h, read-out: GI
[12] = tested on: Colletotrichum gloeosporioides; assay: Antifungal activity against Glomerella cingulata assessed as growth inhibition at 50 ug/mL measured after 2 days post dose; conditions: for inhibition of growth at 50 µg/mL: 48 h, read-out: GI
[13] = tested on: Ustilaginoidea virens; assay: Antifungal activity against Villosiclava virens assessed as growth inhibition at 50 ug/mL measured after 2 days post dose; conditions: for inhibition of growth at 50 µg/mL: 48 h, read-out: GI
[14] = tested on: Fusarium graminearum; assay: Antifungal activity against Fusarium graminearum assessed as growth inhibition at 50 ug/mL measured after 2 days post dose; conditions: for inhibition of growth at 50 µg/mL: 48 h, read-out: GI; summary of the method: as §1
[15] = tested on: Mycosphaerella arachidis; assay: Antifungal activity against Mycosphaerella arachidis assessed as growth inhibition at 50 ug/mL measured after 2 days post dose; conditions: for inhibition of growth at 50 µg/mL: 48 h, read-out: GI
[16] = tested on: Fusarium oxysporum; assay: Antifungal activity against Fusarium oxysporum assessed as growth inhibition at 50 ug/mL measured after 2 days post dose; conditions: 48 h, read-out: GI
[17] = tested on: Fusarium fujikuroi; assay: Antifungal activity against Fusarium fujikuroi assessed as growth inhibition at 50 ug/mL measured after 2 days post dose; conditions: for inhibition of growth at 50 µg/mL: 48 h, read-out: GI
[18] = tested on: Tobacco mosaic virus; assay: Induction of systemic acquired resistance against Tobacco mosaic virus (TMV) in tobacco plants exposed to 500 ug/mL compound through leaf spray followed by 7 days culture under green house conditions assessed as inhibition of viral growth in leaves infected with Tobacco mosaic virus (TMV) measured 72 hr post viral infection by half-leaf juice rubbing method; set-up: scale not given: the % may be the effect or the level left
Summary of the method: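 Tobacco plants received compound by leaf spray or by soil irrigation, with double-distilled water as CK. Newly grown leaves were then rub-inoculated with TMV (5.88×10-2 μg/mL), and plants were kept at 25 °C for 72 h. Lesions on inoculated leaves were counted. Inhibition = (CK−A)/CK×100 from mean lesion numbers versus control.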

SMILES | inhibition of growth at 50 µg/mL [1] | inhibition of growth at 50 µg/mL [2] | inhibition of growth at 50 µg/mL [3] | inhibition of growth at 50 µg/mL [4] | growth inhibition (GI) [5] | inhibition of growth at 50 µg/mL [6] | inhibition of growth at 50 µg/mL [7] | inhibition of growth at 50 µg/mL [8] | inhibition of growth at 50 µg/mL [9] | inhibition of growth at 50 µg/mL [10] | inhibition of growth at 50 µg/mL [11] | inhibition of growth at 50 µg/mL [12] | inhibition of growth at 50 µg/mL [13] | inhibition of growth at 50 µg/mL [14] | inhibition of growth at 50 µg/mL [15] | inhibition of growth at 50 µg/mL [16] | inhibition of growth at 50 µg/mL [17] | Activity [18] | growth inhibition (GI) [8] | also measured
COc1cccc(-c2nnc(-c3snnc3C)o2)c1 | 41.2% | 27.6% | 23.5% | 13.8% | 39% | 13.8% | 33.3% | 20% | 0% | 11.7% | 0% | 0% | 0% | 31% | 17.6% | 0% | 17.2% | 0% | – | –
CCc1cc(-c2nnc(-c3snnc3C)o2)nn1C | – | – | 0% | – | 20% | – | 16.7% | 17.1% | – | 17.9% | – | 42.1% | – | 27.8% | 33.3% | 26.5% | – | 20% | – | growth inhibition (GI) [1]: inactive; growth inhibition (GI) [2]: inactive; growth inhibition (GI) [4]: inactive; growth inhibition (GI) [6]: inactive; growth inhibition (GI) [9]: inactive; growth inhibition (GI) [11]: inactive; growth inhibition (GI) [13]: inactive; growth inhibition (GI) [17]: inactive
Cc1nnsc1-c1nnc(-c2ccc(=O)[nH]c2)o1 | 47.2% | 27.3% | 53.6% | 21.1% | inactive | 13.8% | 23.5% | 31% | 44.4% | 31% | 24.1% | 13.8% | 22.2% | 13.8% | 0% | 33.3% | 17.6% | inactive | – | –
CCCCCCCc1nnc(-c2snnc2C)o1 | 0% | 38.9% | 32.1% | 0% | 83% | 0% | 25.4% | 100% | 26.6% | 31.6% | 0% | 42.1% | 0% | 34.2% | 0% | 12.5% | 21.1% | 0% | – | –
Cc1ccc(-c2nnc(-c3snnc3C)o2)cc1 | – | – | 56% | 2.1% | 11% | – | – | 0% | 67.9% | 18.4% | – | – | – | – | – | 0% | – | 0% | – | growth inhibition (GI) [1]: inactive; growth inhibition (GI) [2]: inactive; growth inhibition (GI) [6]: inactive; growth inhibition (GI) [7]: inactive; growth inhibition (GI) [11]: inactive; growth inhibition (GI) [12]: inactive; growth inhibition (GI) [13]: inactive; growth inhibition (GI) [14]: inactive; growth inhibition (GI) [15]: inactive; growth inhibition (GI) [17]: inactive
Cc1nnsc1-c1nnc(-c2snnc2C)o1 | 0% | 0% | 32.1% | 0% | 28% | 0% | 38.1% | – | 0% | 44.7% | 0% | 13.8% | 0% | 31.6% | 13.6% | 31.3% | 21.1% | 0% | inactive | –
Cc1nnsc1-c1nnc(/C=C/c2ccccc2)o1 | 20.3% | 0% | 0% | 0% | 20% | 0% | 46% | 20% | 0% | 31.6% | 23.7% | 13.8% | 0% | 36.8% | 27.3% | 36.3% | 21.1% | 0% | – | –
Cc1nn(-c2ccccc2)nc1-c1nnc(-c2snnc2C)o1 | 22.2% | 31% | 23.5% | 41.4% | 0% | 37.9% | 44.4% | – | 0% | 17.6% | 0% | 0% | 0% | 31% | 17.6% | 0% | 0% | 10% | inactive | –
CCCc1c(-c2nnc(-c3snnc3C)o2)cnn1-c1ccc(Cl)cc1 | 19.4% | 27.6% | 23.5% | 31% | 0% | 31% | 44.4% | – | 0% | 17.6% | 0% | 0% | 0% | 48.3% | 41.2% | 0% | 31% | 0% | inactive | –
Cc1ccc(-c2nnc(-c3snnc3C)o2)c(Cl)n1 | 22.2% | 24.1% | 0% | 17.2% | 17% | 13.8% | 38.9% | 30% | 22.2% | 0% | 0% | 0% | 17.6% | 31% | 23.5% | 0% | 17.2% | 30% | – | –
Cc1ccc(-c2nnc(-c3snnc3C)o2)s1 | 0% | 38.9% | 40.5% | 0% | 0% | 0% | 39.7% | – | 0% | 36.8% | 0% | 13.8% | 0% | 21.1% | 9% | 31.3% | 21.1% | inactive | inactive | –
Cc1nnsc1-c1nnc(-c2ccco2)o1 | – | – | 0% | – | 0% | – | 38.9% | 0% | – | 53.6% | – | 42.1% | – | 22.2% | 87.5% | 19.1% | – | 0% | – | growth inhibition (GI) [1]: inactive; growth inhibition (GI) [2]: inactive; growth inhibition (GI) [4]: inactive; growth inhibition (GI) [6]: inactive; growth inhibition (GI) [9]: inactive; growth inhibition (GI) [11]: inactive; growth inhibition (GI) [13]: inactive; growth inhibition (GI) [17]: inactive
